# Published values from different studies.
# Lines come from different studies, so protocols differ.
# Target: Mitogen-activated protein kinase kinase kinase 5 (MAP3K5, Homo sapiens, UniProt Q99683)
# Sequence (Q99683 1-1374, as in one of the studies): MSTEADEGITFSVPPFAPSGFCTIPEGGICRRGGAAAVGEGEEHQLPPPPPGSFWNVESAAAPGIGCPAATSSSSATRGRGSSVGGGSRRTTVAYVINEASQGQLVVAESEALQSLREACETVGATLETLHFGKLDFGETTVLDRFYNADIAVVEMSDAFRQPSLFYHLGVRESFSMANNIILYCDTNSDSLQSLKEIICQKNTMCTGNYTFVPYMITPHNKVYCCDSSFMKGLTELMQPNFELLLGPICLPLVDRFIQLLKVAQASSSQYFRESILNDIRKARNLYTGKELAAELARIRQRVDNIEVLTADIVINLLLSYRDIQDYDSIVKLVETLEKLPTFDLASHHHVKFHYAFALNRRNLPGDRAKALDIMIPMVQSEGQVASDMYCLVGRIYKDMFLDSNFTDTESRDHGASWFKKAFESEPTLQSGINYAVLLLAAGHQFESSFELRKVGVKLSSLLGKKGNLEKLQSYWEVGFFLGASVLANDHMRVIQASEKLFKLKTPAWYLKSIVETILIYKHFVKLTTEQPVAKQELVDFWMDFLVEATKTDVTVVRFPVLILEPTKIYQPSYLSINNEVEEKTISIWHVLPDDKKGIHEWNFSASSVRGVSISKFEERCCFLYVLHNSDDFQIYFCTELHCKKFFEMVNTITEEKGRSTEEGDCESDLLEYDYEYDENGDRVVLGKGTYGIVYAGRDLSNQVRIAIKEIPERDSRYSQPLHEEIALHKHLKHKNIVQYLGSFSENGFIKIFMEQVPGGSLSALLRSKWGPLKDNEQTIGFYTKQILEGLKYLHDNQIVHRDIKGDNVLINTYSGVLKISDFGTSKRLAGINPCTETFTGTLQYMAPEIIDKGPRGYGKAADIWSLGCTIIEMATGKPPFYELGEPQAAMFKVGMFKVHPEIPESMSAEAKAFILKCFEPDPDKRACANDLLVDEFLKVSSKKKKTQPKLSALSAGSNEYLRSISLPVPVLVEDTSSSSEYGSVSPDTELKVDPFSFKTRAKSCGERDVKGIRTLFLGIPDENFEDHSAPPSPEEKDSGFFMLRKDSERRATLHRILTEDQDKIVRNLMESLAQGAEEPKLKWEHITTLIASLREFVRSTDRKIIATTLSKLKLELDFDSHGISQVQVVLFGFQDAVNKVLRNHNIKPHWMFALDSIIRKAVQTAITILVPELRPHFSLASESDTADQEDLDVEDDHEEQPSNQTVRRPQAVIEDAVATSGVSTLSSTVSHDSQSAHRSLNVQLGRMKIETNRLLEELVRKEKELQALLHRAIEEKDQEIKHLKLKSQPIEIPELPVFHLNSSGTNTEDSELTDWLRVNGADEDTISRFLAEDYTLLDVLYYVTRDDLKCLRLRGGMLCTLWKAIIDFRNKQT
SMILES,assay,test system,conditions,quantity,value
c1ccc(CNc2nc(N3CCOc4ccccc43)nc3c2CCCC3)cc1,"target engagement in cells, inhibitor, chemoproteomics",,20 mM,inhibition,-10.3%
NS(=O)(=O)c1cc(NC(=O)Cc2ccccc2)ccc1Oc1cccc(Cl)c1,"cell-free assay, competition with immobilised ligand",,1 µM,remaining binding,100%
FC(F)(F)Oc1cccc(-c2cnc3ccc(-c4ccncc4)nn23)c1,"enzyme activity, inhibitor, radiometric",,5 µM,activity vs control,104%
Cc1ccc(C(=O)Nc2ccc(CN3CCN(C)CC3)c(C(F)(F)F)c2)cc1C#Cc1cnc2cccnn12,"enzyme activity, inhibitor",,23.5 nM,remaining activity,100%
CNC(=O)c1cc(Oc2ccc(NC(=O)Nc3ccc(Cl)c(C(F)(F)F)c3)cc2)ccn1,"enzyme activity, inhibitor",,0.3 µM,inhibition,0%
O=C(Nc1cnn(-c2csc(C(=O)NC3COC3)c2)c1)Nc1ccccc1Cl,"enzyme activity, inhibitor",,5 µM,remaining activity,91.2%
CC(C)(C)c1nc(-c2cccc(NS(=O)(=O)c3c(F)cccc3F)c2F)c(-c2ccnc(N)n2)s1,"enzyme activity, inhibitor, radiometric",,1 µM,remaining activity,98%
Cc1cnc(NC2CCOCC2)nc1-n1cnc(C(=O)NC(CN)c2cc(F)cc(Cl)c2)c1 (stereo not drawn),"enzyme activity, inhibitor, radiometric",,1 µM,remaining activity,105%
CN1CC(Oc2cnc(C#N)cc2-c2ccn3nc(NC(=O)C4CC4)cc3c2)C1,"enzyme activity, inhibitor",,1 µM,inhibition,-2%
Cc1ccc(Nc2nccc(N(C)c3ccc4c(C)n(C)nc4c3)n2)cc1S(N)(=O)=O,"enzyme activity, inhibitor",,0.3 µM,inhibition,6%
Cc1ccc(NC(=O)c2ccc(C)c(C(F)(F)F)c2)cc1C#Cc1nn(C2CCC(O)CC2)c2ncnc(N)c12 (stereo not drawn),cell-free assay,,10 µM,remaining signal,127%
CNCc1ccc(-c2cc(-c3nc(-c4ccc(S(=O)(=O)C(C)C)cc4)cnc3N)on2)cc1,"enzyme activity, inhibitor",,0.4 µM,inhibition,0%
Cn1nc(C(=O)NCc2ccc(C(=O)O)cc2)cc1-c1ccc2[nH]ccc2c1,"cell-free assay, competition with immobilised ligand",,0.1 µM,remaining binding,86%
N#CCCc1ccc2c(c1)-c1[nH]c3ccc([N+](=O)[O-])cc3c1CC(=O)N2,cell-free assay,,0.5 µM,remaining signal,101%
CCN1CCN(Cc2ccc(NC(=O)c3ccc(C)c(Oc4ccnc5[nH]ccc45)c3)cc2C(F)(F)F)CC1,"target engagement in cells, inhibitor, chemoproteomics",A-375,0.5 µM,inhibition,-10.5%
CCN(CC)CCNC(=O)c1c(C)[nH]c(/C=C2\C(=O)Nc3ccc(F)cc32)c1C,"enzyme activity, inhibitor",,0.3 µM,inhibition,4%
COc1cc(/C=C/C(=O)CC(=O)/C=C/c2ccc(O)c(OC)c2)ccc1O,"enzyme activity, inhibitor",,1 µM,activity vs control,101%
CCCOc1ccc(OC)c(F)c1C(=O)c1ccc(C(=O)N[C@@H]2CNC[C@H]2NC(=O)c2ccc3[nH]ncc3c2)cc1,"enzyme activity, inhibitor",,10 µM,remaining activity,83%
N#CC1c2c([nH]c3c(Cl)c(Cl)ccc23)C(=O)NC12CCCCC2 (racemic),"thermal stability, DSF",,10 µM,ΔTm,0.6 °C
CCCS(=O)(=O)Nc1ccc(F)c(C(=O)c2c[nH]c3ncc(-c4ccc(Cl)cc4)cc23)c1F,"enzyme activity, inhibitor",,1 µM,inhibition,< 10%
COc1cc(Nc2cnc(C#N)c(O[C@H](C)CN(C)C)n2)ncc1-c1cnn(C)c1,"enzyme activity, inhibitor, radiometric",,10 µM,remaining activity,67%
CNC(=O)Nc1ccc2c(c1)[C@@]1(CC2)OC(=O)N(CC(=O)N(Cc2ccc(F)cc2)[C@@H](C)C(F)(F)F)C1=O,"cell-free assay, competition with immobilised ligand",,1 µM,remaining binding,100%
CC/C(=N\NC(=O)NCc1cccc(O)c1)c1ccc(O)c(C)c1O,"enzyme activity, inhibitor",,0.1 µM,inhibition,4%
CN(C)c1ncnc(-c2ccc3nc(Nc4cc(CN5CCN(C(=O)CC(F)(F)F)CC5)ccn4)[nH]c3c2)c1Cl,"cell-free assay, competition with immobilised ligand",,1 µM,remaining binding,100%
Oc1cccc(-c2nc(N3CCOCC3)c3oc4ncccc4c3n2)c1,"enzyme activity, inhibitor",,10 µM,remaining activity,101%
CCN1CCN(Cc2ccc(NC(=O)c3ccc(C)c(/C=C/c4cnc5[nH]ccc5c4OC)c3)cc2C(F)(F)F)CC1,"target engagement in cells, inhibitor, chemoproteomics",A-375,0.5 µM,inhibition,-26.3%
CN1CCC2(CC1)NC(=O)c1c(c3ccc(Cl)c(Cl)c3n1C)C2C#N (racemic),"thermal stability, DSF",,10 µM,ΔTm,0.3 °C
O=C1Nc2ccc(Cl)cc2C1=Cc1cc(Cl)c(O)c(Cl)c1,cell-free assay,,0.5 µM,remaining signal,106%
Cn1c2c(Cl)c(Cl)ccc2c2cc(N)[nH]c(=O)c21,"thermal stability, DSF",,10 µM,ΔTm,1.5 °C
Cn1nc(C(F)(F)F)cc1-c1cnc(N2CCc3cc(S(=O)(=O)Nc4c(F)cc(Cl)cc4F)cc(N4CCCC4=O)c32)nc1,"cell-free assay, competition with immobilised ligand",,1 µM,remaining binding,100%
CCC1(CC)NC(=O)c2c(c3ccc(Cl)c(Cl)c3n2C)C1C#N (stereo not drawn),"thermal stability, DSF",,10 µM,ΔTm,0.7 °C
CN(C(=O)c1ccccc1)c1cc(N(C)c2ccc3c(c2)CCc2ccc(C(=O)NCCN4CCOCC4)cc2C3=O)ccc1F,"cell-free assay, competition with immobilised ligand",,1 µM,remaining binding,100%
Cn1c2c(Cl)c(Cl)ccc2c2cc[nH]c(=O)c21,"thermal stability, DSF",,10 µM,ΔTm,2.1 °C
COc1ccc2c(c1)O[C@H](c1ccc(OC)c(OC)c1)C[C@@H]2NC(=O)C1(c2ccc3c(c2)OC(F)(F)O3)CC1,"cell-free assay, competition with immobilised ligand",,1 µM,remaining binding,100%
CCN1CCC2(CC1)NC(=O)c1c(c3ccc(Cl)c(Cl)c3n1C)C2C#N (racemic),"thermal stability, DSF",,10 µM,ΔTm,0.1 °C
Cc1noc([C@H]2C[C@@H](c3ccc(C(F)(F)F)cc3)CN(C(=O)N3CCS(=O)(=O)C3)C2)n1,"cell-free assay, competition with immobilised ligand",,1 µM,remaining binding,100%
